Screening data deposited in PubChem BioAssay by several laboratories.
The entries come from a sample that favours hits as a whole.
V-ATPase pHluor: regulators of yeast V-ATPase proton pumping, primary screen, pHLuorin cytosolic pH fluorescence; 350,000 compounds, 0.37% hits; response, % at 10 µM; S. cerevisiae; AID 504577, 2011; in the data active = response mostly above about 7.3%, no sharp cut-off; inactive = mostly below about 5.4%; note: actives read high
UPR CHOP act: activators of apoptotic CHOP UPR arm, primary screen, cell-based, CHO-CHOP luciferase reporter, luminescence, uHTS | AID 449763, 2010 | 330,000 compounds, 0.34% hits | activation, % at 10 µM | UPR activation; percent of tunicamycin response over DMSO baseline;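 active = at 10 µM dose, activation of 40% or more, normalized to positive control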;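 note: 100% = tunicamycin at 10 µg/mL and 0% = DMSO alone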
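Dosing – one dose, 10 µM in 0.5% DMSO · System – CHO-CHOP cells, stable luciferase reporter of PERK-eIF2a-CHOP signalling · Input – 500 cells/well · Control set – tunicamycin 10 µg/mL final as positive, DMSO-only wells as negative · Timing – 6 h compound treatment, 37 °C · Measure – % activation vs tunicamycin · Technique – luminescence read with Steady-Glo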
CHOP inh: inhibitors of CHOP promoter induction, primary screen, cell-based, unfolded protein response, luciferase reporter | inhibition, % at 10 µM | AID 2732, 2010 | CHO-K1 CHOP-promoter luciferase, tunicamycin-induced, 15-18 h | 220,000 compounds, 3.8% hits;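 active = compounds that reduced the stress-induced luciferase reporter signal by more than about 70% of percent inhibition, limit read from the data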;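 note: 0% = tunicamycin plus vehicle and 100% = wells without tunicamycin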
TbMetRS inhib: T. brucei MetRS inhibitors, primary screen, biochemical, luminescence. methionyl-tRNA synthetase (Trypanosoma brucei brucei). purified T. brucei MetRS, ATP depletion, Kinase-Glo luminescence. inhibition, % at 11.9 µM. 360,000 compounds, 0.4% hits. AID 624268, 2012;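 active = inhibition above a per-plate cutoff of the control wells' mean inhibition plus 3 SD, cut at about 5.5% in these data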;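 note: 0% = DMSO wells median and 100% = median of wells with control inhibitor compound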
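Dosing: 11.9 µM compound single dose, 0.9% DMSO; Assay system: purified T. brucei MetRS enzyme; Measured by: Kinase-Glo luciferase luminescence reporting remaining unconsumed ATP; Schedule: 15 min plus 2 h at 25 °C.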
UPR XBP1 act: activators of adaptive XBP1 UPR arm, primary screen, cell-based, CHO-XBP1 luciferase reporter, luminescence, uHTS; IRE1-XBP1 UPR activation; percent of tunicamycin response, DMSO as zero; activation, % at 20 µM; 330,000 compounds, 0.33% hits;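 active = versus positive control, 20 µM dose yields 30% or more activation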;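 note: 100% = tunicamycin at 10 µg/mL and 0% = DMSO only wells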
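Material – CHO cell line with stable XBP1 luciferase reporter · Buffer or medium – F12 plus 10% FBS · Compound – single point, 20 µM final compound, 1% DMSO · Schedule – 16-18 h cell attachment at 37 °C, then 6 h compound exposure · Signal – Steady-Glo luminescence read · Benchmarks – high control tunicamycin 10 µg/mL final, low control DMSO vehicle only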
Tb MetRS conf: T. brucei MetRS inhibitors, confirmation, biochemical, luminescence; inhibition, % at 11.9 µM; 1,400 compounds, 93% hits; shares compounds with TbMetRS inhib; AID 624412, 2012; T. brucei MetRS enzyme, luminescence (ATP depletion); in the data active = inhibition above about 7%
Jurkat tox: Jurkat T cell cytotoxicity, cytotoxicity control for T. brucei MetRS inhibitor project, luminescence, high throughput; inhibition, % at 8.3 µM; shares compounds with TbMetRS inhib; Jurkat cells viability, ATP luminescence; AID 624413, 2012; 1,400 compounds, 12% hits; in the data active = inhibition above about 15%;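 note: 0% = vehicle and 100% = reference inhibitor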
TbMetRS FP orth: T. brucei MetRS inhibitors, orthogonal assay for T. brucei MetRS inhibitor project, biochemical, fluorescence polarization; shares compounds with TbMetRS inhib; purified T. brucei MetRS; inhibition, % at 11.9 µM; 1,400 compounds, 44% hits; AID 651607, 2012; in the data active = inhibition above about 17%;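 note: 0% = vehicle wells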
* hit, by the source's call; · = no result shown.

SMILES	V-ATPase pHluor	UPR CHOP act	CHOP inh	TbMetRS inhib	UPR XBP1 act	Tb MetRS conf	Jurkat tox	TbMetRS FP orth
O=C(Nc1nccs1)[C@@H]1CCCN1C(=O)c1cccs1	3.0	-0.6	-1.8	-0.6	1.0	·	·	·
O=C(Nc1ccc(F)cc1)C1CC(=O)n2c(nc3ccccc32)N1 (stereo not drawn)	-0.7	0.8	33.4	17.7*	-2.6	34.1*	0.8	11.7
O=C(CSc1nc2ccccc2[nH]1)NCc1ccc(F)cc1	-1.3	0.6	10.4	7.7*	1.9	13.1*	2.9	-1.2
Cc1ccc(OCCNC(=O)CCNC(=O)c2ccc(Cl)cc2)cc1	0.5	-0.7	·	0.3	-2.2	·	·	·
O=c1c(Cc2ccc(Cl)cc2Cl)c(O)ccn1CC(F)(F)F	5.2	-2.4	·	9.0*	-2.7	14.1*	3.9	6.3
O=C(CN1CCN(S(=O)(=O)N2CCOCC2)CC1)Nc1ccc(Cl)c(Cl)c1	-1.4	-0.2	·	12.0*	15.0	33.0*	-3.1	11.8
CC(C)=CCCC(C)NC(=O)NC1CCCCC1 (stereo not drawn)	-2.3	0.6	16.3	-0.9	0.4	·	·	·
COc1ccc2[nH]c3c(NCCCOC(C)C)ncnc3c2c1	-0.2	4.9	·	6.2*	2.4	17.4*	8.9	10.1
COc1ccc(N2C[C@H](CSC)[C@@H](CC(=O)Nc3ccc(Br)cc3)C2=O)cc1	1.2	·	·	19.4*	·	43.3*	-0.2	19.0*
CCc1nc(CNC(=O)C2CCC(=O)N(Cc3ccccc3F)C2)no1 (stereo not drawn)	-1.0	1.7	·	-0.2	-1.2	·	·	·
C=CCn1c(Cc2nc3ccc(Cl)cc3[nH]2)n[nH]c1=S	0.6	1.1	81.5*	6.7*	0.9	20.9*	-0.3	14.7
Cc1noc(NS(=O)(=O)c2ccc(NC(=O)CCCOc3ccc(Cl)cc3Cl)cc2)c1C	0.2	-3.4	3.7	7.6*	-0.4	13.6*	3.4	13.3
O=C(Cn1nnc(-c2ccncc2)n1)N1CCc2ccccc21	-1.1	-0.7	9.8	-1.7	-1.8	·	·	·
Cc1ccc(S(=O)(=O)NN=C2CCC(C(C)(C)C)CC2)cc1[N+](=O)[O-] (stereo not drawn)	-3.9	-1.8	45.1	-1.2	-3.7	·	·	·
CCCNC(=O)C1(C)CCCN(Cc2ccc(-c3ccccc3)o2)C1 (stereo not drawn)	·	·	·	0.0	·	·	·	·
O=C(CCCCCn1nnc2ccccc2c1=O)Nc1ccccc1Cl	-1.7	-0.3	·	-0.4	-2.8	·	·	·
O=C(Nc1ccc(C(=O)O)cc1)/C(=C\C=C\c1ccccc1)NC(=O)c1cccc(Br)c1	1.3	-0.2	20.6	11.7*	-3.9	20.3*	1.6	23.4*
O=S(=O)(NCc1ccc(Cl)cc1Cl)c1ccc(N2CCOCC2)nc1	3.6	2.3	7.1	6.9*	4.8	13.6*	-2.9	3.1
CCNC(=O)CCCOc1ccc(Cl)cc1Cl	0.7	-0.7	5.1	6.3*	3.9	14.1*	3.0	7.7
NS(=O)(=O)c1ccc(CCNC(=O)c2cc([N+](=O)[O-])ccc2N2CCCCC2)cc1	1.2	-1.4	·	-0.5	0.6	·	·	·
CCOc1cc(-c2cn(S(=O)(=O)c3cccc4nsnc34)nc2N)cc(OCC)c1OCC	7.3	-0.3	57.1	-0.6	-1.1	·	·	·
Cc1ccc(-c2nc(Nc3ccc(O)cc3)c3ccccc3n2)cc1	2.1	2.8	·	0.6	24.1	·	·	·
Cc1ccc(S(=O)(=O)Nc2cccc(-c3ccc4nnc(C)n4n3)c2)s1	-0.2	-1.7	8.8	-0.7	2.0	·	·	·
Cc1ccc(Cn2nnnc2CN2CCC(NC(=O)c3ccc(Br)cc3)CC2)cc1	0.5	1.4	29.8	-0.6	-3.2	·	·	·
Cc1ccc2nc(SC(C)C(=O)Nc3cccc([N+](=O)[O-])c3)[nH]c2c1 (stereo not drawn)	-0.7	0.6	48.1	37.7*	0.0	63.6*	3.4	36.9*
SMILES	V-ATPase pHluor	UPR CHOP act	CHOP inh	TbMetRS inhib	UPR XBP1 act	Tb MetRS conf	Jurkat tox	TbMetRS FP orth
Cc1cc2nc(C(C)(C)C)c(Cc3ccccc3)n2c(C)c1Br	·	·	·	0.2	·	·	·	·
Cc1cc(NS(=O)(=O)c2ccc(Nc3nc(-c4ccc(O)cc4)cs3)cc2)no1	3.5	-0.6	28.3	5.7*	-0.8	10.8*	-0.5	0.0
COc1cc(OC)cc(C(=O)NNC(=O)CN2C(=O)NC(C)(c3ccc(C)cc3)C2=O)c1 (stereo not drawn)	1.7	0.3	·	-0.4	-0.8	·	·	·
CCSc1nnnn1-c1ccccc1	0.7	-0.5	1.1	-0.8	3.9	·	·	·
O=C(NCc1ccc2c(c1)OCO2)C1CC(=O)N(c2ccc(Cl)cc2)C1 (stereo not drawn)	-3.0	2.4	·	8.9*	2.8	16.4*	2.5	7.7
CC(=O)OC1COC(N2CCc3ccccc32)C(OC(C)=O)C1OC(C)=O (stereo not drawn)	-1.2	0.7	34.3	-0.9	-3.4	·	·	·
C=CCc1cccc(/C=C/c2cc(=O)c3ccccc3[nH]2)c1O	-1.8	0.1	5.7	6.4*	-0.6	18.9*	15.3*	8.1
C[C@@H]1CN([C@H](C)CO)C(=O)c2c(c3ccccc3n2C)-c2ccccc2CO[C@@H]1CN(C)S(=O)(=O)c1cccs1	-1.6	·	·	-1.6	·	·	·	·
COC(=O)Cn1c(=NC(=O)c2sc3ccccc3c2Cl)sc2cc(S(N)(=O)=O)ccc21	-2.8	3.6	23.7	-1.1	-1.0	·	·	·
C/C(CC(=O)Nc1cccc(Br)c1)=N\NC(=O)c1ccc(O)cc1O	-0.7	0.8	·	27.0*	-7.5	98.4*	1.3	80.2*
CCCCC1CCC(c2ccc(C(N)=O)cc2)CC1 (stereo not drawn)	2.7	-1.4	11.0	-0.2	-0.3	·	·	·
Cc1ccc(NC(=O)c2ccc(-n3cncn3)c([N+](=O)[O-])c2)cc1	5.2	-2.3	0.8	27.1*	-0.5	46.0*	-0.1	15.2
Cc1nc(Br)c(Br)c(C)c1Br	0.2	1.2	16.2	-0.1	-2.9	·	·	·
Cc1nn(-c2ccccc2)c(C)c1/C=N/Nc1nc2ccccc2[nH]1	1.8	-0.1	-10.0	8.0*	13.8	13.6*	9.1	13.0
CCCCn1c(N)c(N(CCOC)C(=O)CCCc2cccs2)c(=O)[nH]c1=O	-1.1	0.6	·	-0.3	-3.6	·	·	·
CCCCn1c(NC(=O)c2ccccc2)c(C#N)c2nc3ccccc3nc21	2.1	·	-9.9	10.6*	·	15.3*	4.4	7.0
O=C(C(=O)N1CCN(c2ccccc2Cl)CC1)c1c[nH]c2ccccc12	-1.2	-1.3	·	12.9*	1.9	24.1*	18.0*	7.5
